Data on ten compounds can be found in ChEMBL document CHEMBL1165965, “Synthesis and structure-activity relationships of 1,2,3,4-tetrahydropyrido[2,3-b]pyrazines as potent and selective inhibitors of the anaplastic lymphoma kinase” (Bioorg Med Chem, 2010).

Molecules are shown by their SMILES. Some results are limits rather than exact numbers.

Experiment [1] addresses T1, Mitogen-activated protein kinase kinase kinase 15 (Homo sapiens) (UniProt Q6ZN16).
T1 sequence (whole entry): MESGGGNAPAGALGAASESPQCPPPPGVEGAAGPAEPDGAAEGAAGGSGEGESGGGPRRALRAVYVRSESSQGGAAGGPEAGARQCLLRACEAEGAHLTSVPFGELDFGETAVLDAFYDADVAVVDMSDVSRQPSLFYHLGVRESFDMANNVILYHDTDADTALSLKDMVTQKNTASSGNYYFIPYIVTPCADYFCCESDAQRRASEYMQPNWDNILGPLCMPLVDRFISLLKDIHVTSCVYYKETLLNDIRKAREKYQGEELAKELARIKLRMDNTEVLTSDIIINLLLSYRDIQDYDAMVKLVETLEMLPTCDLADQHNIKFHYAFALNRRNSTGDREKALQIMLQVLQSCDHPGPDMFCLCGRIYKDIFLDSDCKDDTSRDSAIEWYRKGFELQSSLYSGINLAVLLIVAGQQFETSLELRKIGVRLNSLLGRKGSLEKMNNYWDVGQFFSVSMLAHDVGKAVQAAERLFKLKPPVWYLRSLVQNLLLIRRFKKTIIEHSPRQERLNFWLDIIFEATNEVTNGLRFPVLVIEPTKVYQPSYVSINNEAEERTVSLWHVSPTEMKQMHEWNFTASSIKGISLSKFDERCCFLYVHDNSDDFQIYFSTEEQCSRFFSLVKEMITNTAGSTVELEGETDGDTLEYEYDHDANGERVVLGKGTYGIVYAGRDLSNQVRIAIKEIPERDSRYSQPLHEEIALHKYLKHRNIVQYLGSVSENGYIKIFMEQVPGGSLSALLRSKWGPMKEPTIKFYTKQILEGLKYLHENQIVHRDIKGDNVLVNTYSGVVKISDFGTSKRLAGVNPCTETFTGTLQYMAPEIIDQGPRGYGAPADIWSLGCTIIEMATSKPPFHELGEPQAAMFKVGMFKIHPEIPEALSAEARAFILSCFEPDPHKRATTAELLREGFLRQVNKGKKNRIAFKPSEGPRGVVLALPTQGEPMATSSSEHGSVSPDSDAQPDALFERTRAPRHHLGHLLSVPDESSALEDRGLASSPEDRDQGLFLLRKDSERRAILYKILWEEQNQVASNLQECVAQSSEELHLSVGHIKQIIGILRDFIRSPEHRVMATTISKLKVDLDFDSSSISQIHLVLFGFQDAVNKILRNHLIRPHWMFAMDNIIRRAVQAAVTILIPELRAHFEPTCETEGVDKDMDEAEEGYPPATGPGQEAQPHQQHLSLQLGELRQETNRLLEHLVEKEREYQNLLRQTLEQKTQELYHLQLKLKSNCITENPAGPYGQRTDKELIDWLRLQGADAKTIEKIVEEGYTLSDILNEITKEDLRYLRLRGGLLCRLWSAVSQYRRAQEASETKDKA
The experiment can be described thus: Inhibition of MAP3K15 at 1 uM.

Experiment [2] has as its target T2, Dual specificity mitogen-activated protein kinase kinase 6 (Homo sapiens) (UniProt P52564).
T2 sequence (whole entry): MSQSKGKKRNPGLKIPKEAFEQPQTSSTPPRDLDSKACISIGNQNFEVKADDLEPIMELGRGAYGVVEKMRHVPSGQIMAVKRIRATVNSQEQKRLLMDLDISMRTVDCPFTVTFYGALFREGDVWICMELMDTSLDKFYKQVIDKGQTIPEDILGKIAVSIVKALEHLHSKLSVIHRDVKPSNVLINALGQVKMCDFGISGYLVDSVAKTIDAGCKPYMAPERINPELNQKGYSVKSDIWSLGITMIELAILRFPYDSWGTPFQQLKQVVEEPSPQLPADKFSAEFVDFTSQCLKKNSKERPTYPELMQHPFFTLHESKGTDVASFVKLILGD
The experiment can be described thus: Inhibition of MEK6 at 1 uM. The gist of the method:
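Kinase-panel screen using KINOMEscan technology, with 250–400 kinases per panel. Each compound was tested at a single concentration, and inhibition of each kinase was recorded. Selectivity was summarised as S(90), the fraction of kinases inhibited by more than 90%.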

In experiment [3] the target is Serine/threonine-protein kinase pim-3 (Homo sapiens) (UniProt Q86V86). The experiment is described as follows: Inhibition of PIM3 at 1 uM.
Experiment [4] deals with T3, Non-receptor tyrosine-protein kinase TNK1 (Homo sapiens) (UniProt Q13470).
T3 sequence (whole entry): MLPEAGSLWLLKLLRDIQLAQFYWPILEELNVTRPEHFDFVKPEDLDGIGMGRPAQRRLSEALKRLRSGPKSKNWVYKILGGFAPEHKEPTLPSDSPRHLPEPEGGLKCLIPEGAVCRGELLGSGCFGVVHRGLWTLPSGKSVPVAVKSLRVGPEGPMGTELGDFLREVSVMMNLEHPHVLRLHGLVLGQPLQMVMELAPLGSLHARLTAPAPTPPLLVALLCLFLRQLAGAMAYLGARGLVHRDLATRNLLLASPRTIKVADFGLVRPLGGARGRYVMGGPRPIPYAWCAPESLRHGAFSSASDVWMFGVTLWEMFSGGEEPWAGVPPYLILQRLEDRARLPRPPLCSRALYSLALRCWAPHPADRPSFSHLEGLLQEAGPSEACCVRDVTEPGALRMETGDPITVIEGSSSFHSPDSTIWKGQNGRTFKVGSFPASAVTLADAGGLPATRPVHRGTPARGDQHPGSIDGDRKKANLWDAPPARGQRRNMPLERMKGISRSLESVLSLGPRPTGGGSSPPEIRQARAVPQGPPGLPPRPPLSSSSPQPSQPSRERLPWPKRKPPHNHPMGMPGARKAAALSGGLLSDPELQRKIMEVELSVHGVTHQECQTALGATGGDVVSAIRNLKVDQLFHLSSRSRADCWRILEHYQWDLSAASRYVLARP
The experiment is described as follows: Inhibition of TNK1 at 1 uM.

For experiment [5], the target named is T4, Serine/threonine-protein kinase 17A (Homo sapiens) (UniProt Q9UEE5).
T4 sequence (whole entry): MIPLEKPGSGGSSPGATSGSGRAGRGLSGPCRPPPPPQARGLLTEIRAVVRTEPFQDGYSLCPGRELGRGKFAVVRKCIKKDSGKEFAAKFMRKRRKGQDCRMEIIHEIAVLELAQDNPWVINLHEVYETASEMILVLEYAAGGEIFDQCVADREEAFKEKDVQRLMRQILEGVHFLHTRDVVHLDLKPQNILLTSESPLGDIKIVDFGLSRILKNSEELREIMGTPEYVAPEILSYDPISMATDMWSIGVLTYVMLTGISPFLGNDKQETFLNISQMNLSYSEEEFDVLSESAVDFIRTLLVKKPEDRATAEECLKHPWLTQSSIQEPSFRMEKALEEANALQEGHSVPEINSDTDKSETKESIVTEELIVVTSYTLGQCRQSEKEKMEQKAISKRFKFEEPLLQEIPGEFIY
The experiment can be described thus: Inhibition of DRAK1 at 1 uM.

The target of experiment [6] is Tyrosine-protein kinase FRK (Homo sapiens) (UniProt P42685). The experiment can be described thus: Inhibition of FRK at 1 uM. In short, it runs like this:
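Single-concentration screen on the Ambit KINOMEscan platform, run against a panel of 250–400 kinases. Per-kinase inhibition was also summarized as S(90), the fraction of kinases inhibited by more than 90%.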

Tyrosine-protein kinase FRK (Homo sapiens), sequence (P42685 whole entry): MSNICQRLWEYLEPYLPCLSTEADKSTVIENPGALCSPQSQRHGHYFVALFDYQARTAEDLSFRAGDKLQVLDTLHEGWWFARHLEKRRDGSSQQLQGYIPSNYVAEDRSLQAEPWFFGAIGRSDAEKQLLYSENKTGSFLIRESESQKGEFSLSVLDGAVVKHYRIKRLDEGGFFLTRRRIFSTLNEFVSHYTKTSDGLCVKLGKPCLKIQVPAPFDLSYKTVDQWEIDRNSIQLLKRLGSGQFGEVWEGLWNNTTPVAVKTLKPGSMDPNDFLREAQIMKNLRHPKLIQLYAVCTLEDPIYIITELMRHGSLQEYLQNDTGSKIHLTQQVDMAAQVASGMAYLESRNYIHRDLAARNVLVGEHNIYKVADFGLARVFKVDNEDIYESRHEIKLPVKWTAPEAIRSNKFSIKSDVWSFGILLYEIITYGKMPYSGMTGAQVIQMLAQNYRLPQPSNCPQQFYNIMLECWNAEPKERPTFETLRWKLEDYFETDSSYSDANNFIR

The inhibition is the relative decrease from the control value, in per cent. As for `FC(F)(F)c1ccc(Cl)cc1CN1CCNc2ncc(-c3ccnc(N4CCNCC4)c3)cc21`, the inhibition in experiment [1], in experiment [2], in experiment [3], in experiment [4], in experiment [5] and in experiment [6] was < 50% in each case.
For the compound `CN1CCN(c2ccc(-c3cnc4c(c3)N(Cc3cc(Cl)ccc3Cl)CCN4)cn2)CC1`, the inhibition in experiment [1], in experiment [2], in experiment [3], in experiment [4], in experiment [5] and in experiment [6] was < 50% each time.
Consider `COC1CCN(C(=O)c2ccc(-c3cnc4c(c3)N(Cc3cc(Cl)ccc3C(F)(F)F)CCN4)cc2)CC1`, for which the inhibition in experiment [2], in experiment [3], in experiment [4] and in experiment [6] was < 50% each time.
As to `O=C(c1ccc(-c2cnc3c(c2)N(Cc2cc(Cl)ccc2C(F)(F)F)CCN3)cc1)N1CCCCC1`, the inhibition in experiment [2], in experiment [3], in experiment [4] and in experiment [6] was < 50% each time.
In the case of `O=C(O)c1ccc(-c2cnc3c(c2)N(Cc2cc(Cl)ccc2C(F)(F)F)CCN3)cc1`, the inhibition in experiment [2] was 93%; in experiment [3], 79.2%; in experiment [4], < 50%; in experiment [6] it was < 50%.
Regarding `CN1CCN(c2ccc(-c3cnc4c(c3)N(Cc3cc(F)ccc3F)CCN4)cn2)CC1`, the inhibition in experiment [1] was < 50%; in experiment [2], < 50%; in experiment [3] it was < 50%; in experiment [4], 58.2%; in experiment [5], < 50%; in experiment [6], < 50%.
For the compound `O=C(c1ccc(-c2cnc3c(c2)N(Cc2cc(Cl)ccc2C(F)(F)F)CCN3)cc1)N1CCC(N2CCCC2)CC1`, the inhibition in experiment [2] was < 50%; in experiment [3], < 50%; in experiment [4], 81.7%; in experiment [6], < 50%.
As to `CN1CCN(c2ccc(-c3cnc4c(c3)N(Cc3c(F)ccc(F)c3Cl)CCN4)cn2)CC1`, the inhibition was < 50% in experiment [1]; < 50% in experiment [2]; < 50% in experiment [3]; < 50% in experiment [4]; < 50% in experiment [5]; 66% in experiment [6].
Regarding `CC(=O)N1CCN(c2cc(-c3cnc4c(c3)N(Cc3cc(Cl)ccc3C(F)(F)F)CCN4)ccn2)CC1`, the inhibition in experiment [1], in experiment [2], in experiment [3], in experiment [4], in experiment [5] and in experiment [6] was < 50% throughout.
Turning to `CN1CCN(c2ccc(-c3cnc4c(c3)N(Cc3cc(Cl)ccc3C(F)(F)F)CCN4)cn2)CC1`, the inhibition in experiment [1], in experiment [2], in experiment [3], in experiment [4], in experiment [5] and in experiment [6] was < 50% each time.
